Reference: ChEMBL document CHEMBL3853360, “Combined Interactions with I1-, I2-Imidazoline Binding Sites and α2-Adrenoceptors To Manage Opioid Addiction” (ACS Med Chem Lett, 2016)

How the values were obtained:
Homo sapiens = species on record: Homo sapiens; experiment: Selectivity ratio of agonist activity at I1 receptor imidazoline binding site (unknown origin) to agonist activity at alpha2-AR (unknown origin)
[1] = target: T1, Adrenergic receptor alpha-2 (Rattus norvegicus, UniProt P22086+P19328+P22909); experiment: Displacement of [3H]-RX 821002 from alpha2-AR in Sprague-Dawley rat brain membranes after 30 mins by liquid scintillation counting; assay type: cell membranes, Membrane
T1 sequence (P22086 whole entry): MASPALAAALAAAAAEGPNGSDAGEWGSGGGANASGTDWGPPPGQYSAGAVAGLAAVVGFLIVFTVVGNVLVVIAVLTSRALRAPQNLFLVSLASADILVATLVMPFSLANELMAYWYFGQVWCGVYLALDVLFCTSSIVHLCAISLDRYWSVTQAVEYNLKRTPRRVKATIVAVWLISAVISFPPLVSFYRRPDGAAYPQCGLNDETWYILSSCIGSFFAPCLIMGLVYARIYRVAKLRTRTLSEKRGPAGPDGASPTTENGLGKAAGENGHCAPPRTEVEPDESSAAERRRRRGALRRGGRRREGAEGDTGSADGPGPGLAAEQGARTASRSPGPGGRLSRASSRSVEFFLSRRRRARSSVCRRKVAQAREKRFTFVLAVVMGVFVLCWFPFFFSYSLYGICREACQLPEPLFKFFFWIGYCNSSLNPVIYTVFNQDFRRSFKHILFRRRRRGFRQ
T1 sequence (P19328 whole entry): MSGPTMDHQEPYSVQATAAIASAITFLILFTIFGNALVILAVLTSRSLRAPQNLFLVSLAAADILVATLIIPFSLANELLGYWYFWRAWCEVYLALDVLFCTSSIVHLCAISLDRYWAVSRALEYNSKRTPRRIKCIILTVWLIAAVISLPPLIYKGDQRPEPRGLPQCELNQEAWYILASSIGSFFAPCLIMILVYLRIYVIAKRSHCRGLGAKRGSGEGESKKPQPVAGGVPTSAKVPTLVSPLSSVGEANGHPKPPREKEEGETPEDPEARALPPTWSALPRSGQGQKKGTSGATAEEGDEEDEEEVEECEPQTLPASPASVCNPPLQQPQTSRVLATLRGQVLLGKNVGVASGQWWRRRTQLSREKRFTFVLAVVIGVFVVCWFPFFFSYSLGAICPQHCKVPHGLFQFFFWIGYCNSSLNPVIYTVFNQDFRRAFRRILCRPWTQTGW
T1 sequence (P22909 whole entry): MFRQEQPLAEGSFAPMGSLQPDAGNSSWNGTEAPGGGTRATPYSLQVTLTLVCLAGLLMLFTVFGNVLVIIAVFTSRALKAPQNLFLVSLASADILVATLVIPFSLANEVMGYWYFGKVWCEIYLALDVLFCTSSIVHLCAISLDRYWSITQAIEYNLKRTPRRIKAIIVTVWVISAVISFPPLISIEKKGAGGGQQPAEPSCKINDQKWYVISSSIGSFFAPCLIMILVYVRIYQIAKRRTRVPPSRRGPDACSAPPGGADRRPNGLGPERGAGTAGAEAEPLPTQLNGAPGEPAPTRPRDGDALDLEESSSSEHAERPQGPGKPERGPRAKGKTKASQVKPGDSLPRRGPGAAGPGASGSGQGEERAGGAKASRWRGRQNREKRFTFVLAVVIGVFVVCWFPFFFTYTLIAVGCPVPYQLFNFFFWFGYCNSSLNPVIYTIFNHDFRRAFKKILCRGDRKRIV
Method in brief: (§1)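 Radioligand competition binding with pKi determined by displacement. I1 sites: [125I]-p-iodoclonidine on rat kidney membranes. I2 sites: [3H]-2-BFI on rat brain membranes. α2-ARs: [3H]-RX821002 on rat brain membranes.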

Nischarin = Nischarin (Rattus norvegicus, UniProt Q4G017); experiment: Displacement of [125I]-p-iodoclonidine from I1 receptor imidazoline binding site in Sprague-Dawley rat kidney cell membranes after 30 mins by liquid scintillation counting; method in brief: as §1
Sequence of Nischarin (Q4G017 whole entry): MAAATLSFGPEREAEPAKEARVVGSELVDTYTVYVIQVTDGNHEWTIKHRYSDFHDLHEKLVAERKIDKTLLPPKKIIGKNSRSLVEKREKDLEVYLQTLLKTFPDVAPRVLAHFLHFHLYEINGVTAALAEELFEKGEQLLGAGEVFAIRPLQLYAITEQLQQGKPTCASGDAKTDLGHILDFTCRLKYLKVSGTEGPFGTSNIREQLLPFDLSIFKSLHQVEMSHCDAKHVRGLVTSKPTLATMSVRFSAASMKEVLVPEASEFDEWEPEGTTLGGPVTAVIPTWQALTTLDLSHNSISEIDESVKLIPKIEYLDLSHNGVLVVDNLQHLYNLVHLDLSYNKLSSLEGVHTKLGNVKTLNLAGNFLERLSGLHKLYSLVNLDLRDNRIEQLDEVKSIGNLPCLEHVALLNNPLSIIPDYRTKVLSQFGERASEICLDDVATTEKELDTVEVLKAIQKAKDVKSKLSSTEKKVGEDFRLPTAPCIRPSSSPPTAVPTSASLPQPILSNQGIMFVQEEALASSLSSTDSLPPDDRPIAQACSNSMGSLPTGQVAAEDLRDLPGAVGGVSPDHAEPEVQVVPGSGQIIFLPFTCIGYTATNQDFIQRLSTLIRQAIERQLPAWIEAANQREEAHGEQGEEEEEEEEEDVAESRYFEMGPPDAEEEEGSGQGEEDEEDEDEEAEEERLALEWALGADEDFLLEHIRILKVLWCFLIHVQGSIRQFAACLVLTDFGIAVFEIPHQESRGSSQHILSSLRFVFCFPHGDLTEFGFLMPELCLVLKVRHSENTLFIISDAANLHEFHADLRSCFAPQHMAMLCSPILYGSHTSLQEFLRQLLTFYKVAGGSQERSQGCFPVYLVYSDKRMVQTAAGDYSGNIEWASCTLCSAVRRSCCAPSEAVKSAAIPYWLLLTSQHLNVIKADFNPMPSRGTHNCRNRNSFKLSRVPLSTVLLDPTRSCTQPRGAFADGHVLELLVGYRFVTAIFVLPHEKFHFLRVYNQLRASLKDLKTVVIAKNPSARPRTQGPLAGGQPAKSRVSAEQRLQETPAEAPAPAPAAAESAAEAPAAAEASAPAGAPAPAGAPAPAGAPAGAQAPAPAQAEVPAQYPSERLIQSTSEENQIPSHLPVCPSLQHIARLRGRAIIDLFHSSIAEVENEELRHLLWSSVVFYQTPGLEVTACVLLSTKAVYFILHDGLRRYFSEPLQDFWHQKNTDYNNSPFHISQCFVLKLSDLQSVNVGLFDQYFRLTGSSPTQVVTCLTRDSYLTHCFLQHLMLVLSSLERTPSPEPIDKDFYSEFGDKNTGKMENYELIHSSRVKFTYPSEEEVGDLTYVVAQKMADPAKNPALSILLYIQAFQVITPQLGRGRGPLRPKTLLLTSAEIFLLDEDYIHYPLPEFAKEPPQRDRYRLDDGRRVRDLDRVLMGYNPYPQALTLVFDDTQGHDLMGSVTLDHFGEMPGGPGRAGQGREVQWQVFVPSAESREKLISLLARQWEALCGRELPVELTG

[2] = Displacement of [3H]-2-BFI from I2 receptor imidazoline binding site in Sprague-Dawley rat brain membranes after 30 mins by liquid scintillation counting; assay type: cell membranes, Membrane; method in brief: as §1
[3] = Displacement of [3H]idazoxan from I2 receptor imidazoline binding site in rabbit kidney membranes after 45 mins by […]; assay type: cell membranes, Oryctolagus cuniculus, Membrane
[4] = target: T2, Alpha-2B adrenergic receptor (Homo sapiens, UniProt P18089); experiment: Agonist activity at human alpha2b-AR expressed in CHO cells assessed as rate of acidification after 240 mins by cytosensor microphysiometric analysis; assay type: cell-based
T2 sequence (P18089 whole entry): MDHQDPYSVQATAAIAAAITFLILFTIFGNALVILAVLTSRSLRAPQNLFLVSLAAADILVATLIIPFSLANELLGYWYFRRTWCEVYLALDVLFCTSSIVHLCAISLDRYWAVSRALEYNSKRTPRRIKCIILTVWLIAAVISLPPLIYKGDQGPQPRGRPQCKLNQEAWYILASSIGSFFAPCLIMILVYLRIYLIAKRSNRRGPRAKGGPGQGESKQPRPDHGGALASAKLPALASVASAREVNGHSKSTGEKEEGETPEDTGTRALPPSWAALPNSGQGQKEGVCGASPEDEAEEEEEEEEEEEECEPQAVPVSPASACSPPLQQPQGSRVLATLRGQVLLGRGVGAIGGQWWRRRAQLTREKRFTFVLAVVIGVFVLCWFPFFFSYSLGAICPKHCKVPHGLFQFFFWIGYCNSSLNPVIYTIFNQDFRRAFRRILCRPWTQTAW
Method in brief: (§2)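 Functional assay in CHO cells stably expressing a single human α2-AR subtype (α2A, α2B or α2C), read on a Cytosensor microphysiometer. Outputs are pEC50, intrinsic activity and, for antagonism, pKb. Intrinsic activity is expressed as a fraction of the full agonist (−)-noradrenaline, set at 1. Values are mean ± SEM of 3–5 separate experiments.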

[5] = target: T3, Alpha-2C adrenergic receptor (Homo sapiens, UniProt P18825); experiment: Agonist activity at human alpha2c-AR expressed in CHO cells assessed as rate of acidification after 240 mins by cytosensor microphysiometric analysis; assay type: cell-based; method in brief: as §2
T3 sequence (P18825 whole entry): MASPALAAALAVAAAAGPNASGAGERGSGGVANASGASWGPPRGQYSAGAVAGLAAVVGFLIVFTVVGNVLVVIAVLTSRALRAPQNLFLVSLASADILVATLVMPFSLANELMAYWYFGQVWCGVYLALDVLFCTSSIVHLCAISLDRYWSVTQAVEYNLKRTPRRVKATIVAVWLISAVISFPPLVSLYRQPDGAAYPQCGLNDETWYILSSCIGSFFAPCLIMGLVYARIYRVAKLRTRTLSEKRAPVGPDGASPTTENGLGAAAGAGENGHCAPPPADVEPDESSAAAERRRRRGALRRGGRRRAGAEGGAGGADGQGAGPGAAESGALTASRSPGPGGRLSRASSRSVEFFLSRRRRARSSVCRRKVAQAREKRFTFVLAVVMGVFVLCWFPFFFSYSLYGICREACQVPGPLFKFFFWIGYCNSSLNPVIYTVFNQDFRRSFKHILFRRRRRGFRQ

[6] = target: T4, Alpha-2A adrenergic receptor (Homo sapiens) (UniProt P08913); experiment: Antagonist activity at human alpha2a-AR expressed in CHO cells assessed as inhibition of (-)-noradrenaline-induced acidification rate after 240 mins by cytosensor microphysiometric analysis; assay type: cell-based; method in brief: as §2
T4 sequence (whole entry): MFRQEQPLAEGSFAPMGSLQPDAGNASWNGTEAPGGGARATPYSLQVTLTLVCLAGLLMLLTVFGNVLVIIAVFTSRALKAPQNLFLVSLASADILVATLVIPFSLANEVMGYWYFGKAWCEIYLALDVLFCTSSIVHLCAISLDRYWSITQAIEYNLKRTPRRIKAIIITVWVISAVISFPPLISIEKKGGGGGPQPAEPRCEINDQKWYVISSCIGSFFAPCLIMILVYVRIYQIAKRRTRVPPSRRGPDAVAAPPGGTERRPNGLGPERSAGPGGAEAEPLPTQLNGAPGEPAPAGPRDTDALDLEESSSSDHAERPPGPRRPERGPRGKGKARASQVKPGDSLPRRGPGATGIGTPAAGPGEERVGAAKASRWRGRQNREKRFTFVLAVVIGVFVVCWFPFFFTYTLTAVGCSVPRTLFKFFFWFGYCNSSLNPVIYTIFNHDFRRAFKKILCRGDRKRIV

[7] = target: T5, Alpha-2B adrenergic receptor (Homo sapiens) (UniProt P18089); experiment: Agonist activity at human alpha2b-AR expressed in CHO cells assessed as rate of acidification after 240 mins by cytosensor microphysiometric analysis relative to (-)-noradrenaline; assay type: cell-based; method in brief: as §2
T5 sequence (whole entry): T2 sequence (P18089 whole entry)

[8] = target: T6, Alpha-2C adrenergic receptor (Homo sapiens) (UniProt P18825); experiment: Agonist activity at human alpha2c-AR expressed in CHO cells assessed as rate of acidification after 240 mins by cytosensor microphysiometric analysis relative to (-)-noradrenaline; assay type: cell-based; method in brief: as §2
T6 sequence (whole entry): T3 sequence (P18825 whole entry)

Selectivity ratio (Homo sapiens)	pKi [1]	Ki (Nischarin) [nM]	pKi [2]	pKi [3]	EC50 [4] [nM]	EC50 [5] [nM]	pKb [6]	Intrinsic activity [7]	Intrinsic activity [8]	Structure (SMILES)
–	< 6	69.2	8.3	–	–	–	–	–	–	C=CCc1ccccc1/C=C/C1=NCCN1
–	< 6	24	8.79	–	–	–	–	–	–	Clc1ccccc1/C=C/C1=NCCN1
–	6.75	8.32	7.29	–	4570	115	6.71	0.55	0.75	CCCc1ccccc1NCC1=NCCN1

The next lines start with the compound.

Structure (SMILES)	Selectivity ratio (Homo sapiens)	pKi [1]	Ki (Nischarin) [nM]	pKi [2]	pKi [3]	EC50 [4] [nM]	EC50 [5] [nM]	pKb [6]	Intrinsic activity [7]	Intrinsic activity [8]
COc1nc(C)nc(Cl)c1NC1=NCCN1	40	–	–	–	–	–	–	–	–	–
c1ccc(NCC2=NCCN2)cc1 [PHENAMAZOLINE]	–	–	–	–	7.48	–	–	–	–	–
Clc1ccccc1NCC1=NCCN1	–	7.59	7.59	7.9	–	776	224	7.12	0.45	0.85
